Results from ChEMBL document CHEMBL4359877, “Identification of benzothiazinones containing an oxime functional moiety as new anti-tuberculosis agents” (Eur J Med Chem, 2019).

What was measured:
[1] = MRT in ICR mouse at 25 mg/kg, po measured upto 24 hrs by HPLC analysis; format: ADME, organism-based; settings: in vivo
How it was run: (§1)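 Female SPF ICR mice, 18–22 g, fasted overnight, 3 per group; single oral dose 25 mg/kg as suspension in 0.5% CMC. Jugular vein blood drawn at 0.25, 0.5, 1, 2, 4, 6, 8 and 24 h; serum deproteinised with acetonitrile, dried, redissolved and quantified by HPLC. AUC, t1/2, Cmax and Tmax taken directly from concentration–time data.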

[2] = system: Mycobacterium tuberculosis; experiment: Antimycobacterial activity against Mycobacterium tuberculosis H37Rv assessed as reduction in bacterial cell growth by Low-oxygen recovery assay; format: functional
[3] = Mutagenicity in Salmonella typhimurium TA100 in absence of S9 fraction by mini-Ames test; format: toxicity; settings: salmonella enterica subsp. enterica serovar typhimurium
[4] = system: Mycobacterium tuberculosis; experiment: Antituberculosis activity against Mycobacterium tuberculosis H37Rv infected in BALB/C mouse assessed as reduction in log10CFU in lungs at 25 mg/kg, po administered once daily for 5 days per week for a total of 3 weeks started on day 10 post-infection; format: functional
[5] = Half life in ICR mouse at 25 mg/kg, po measured upto 24 hrs by HPLC analysis; format: ADME, organism-based; settings: in vivo; how it was run: as §1
[6] = Mutagenicity in Salmonella typhimurium TA100 in presence of S9 fraction by mini-Ames test; format: toxicity, subcellular; settings: salmonella enterica subsp. enterica serovar typhimurium
CYP3A4 = CYP3A4 (Homo sapiens, UniProt P08684); experiment: Inhibition of CYP3A4 (unknown origin); format: ADME
[7] = Mutagenicity in Salmonella typhimurium TA102 in presence of S9 fraction by mini-Ames test; format: toxicity, subcellular; settings: salmonella enterica subsp. enterica serovar typhimurium
[8] = Mutagenicity in Salmonella typhimurium TA102 in absence of S9 fraction by mini-Ames test; format: toxicity; settings: salmonella enterica subsp. enterica serovar typhimurium
[9] = system: Mycobacterium tuberculosis; experiment: Antimycobacterial activity against Mycobacterium tuberculosis H37Rv assessed as reduction in bacterial cell growth at 32 ug/ml by Low-oxygen recovery assay; format: functional
[10] = system: Mycobacterium tuberculosis; experiment: Antimycobacterial activity against Mycobacterium tuberculosis H37Rv ATCC 27294 assessed as reduction in bacterial cell growth incubated for 7 days by microplate alamar blue assay; format: functional; settings: H37Rv ATCC 27294, 168 h
How it was run: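 MABA: H37Rv or clinical MDR isolates (resistant to INH and RFP, Beijing Chest Hospital patients) grown to late log phase in 7H9 with glycerol, Tween 80 and ADC, washed, filtered and frozen. Two-fold compound dilutions with 2 × 10⁵ CFU per well, 37 °C; Alamar blue plus Tween 80 added on day 7, fluorescence (ex 530/em 590) read after 16–24 h. MIC = lowest concentration giving ≥90% fluorescence reduction versus mean of bacterium-only controls; RIF and INH as positive controls.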

CYP2D6 = CYP2D6 (Homo sapiens, UniProt P10635); experiment: Inhibition of CYP2D6 (unknown origin); format: ADME
[11] = AUC (0 to infinity) in ICR mouse at 25 mg/kg, po measured upto 24 hrs by HPLC analysis; format: ADME, organism-based; design: dose 25 mg/kg, time infinity, route oral; settings: in vivo; how it was run: as §1
[12] = Acute toxicity in Sprague-Dawley rat assessed as death at 2 g/kg, po measured continuously for first 4 hrs followed by every 1 hr for next 24 hrs and subsequent 8 hrs interval for 7 days; format: organism-based; settings: in vivo, 2000 mg/kg
How it was run: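 SD rats, 180–220 g, randomised, ten per group, food withheld overnight. Single oral dose of 2 g/kg suspended in 5% CMC; controls given vehicle only. Watched continuously for 4 h, hourly for the next 24 h, then every 8 h through day 7 for deaths or changes. Read-out is survivors/total at 7 days.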

Cytochrome P450 2C19 = Cytochrome P450 2C19 (Homo sapiens, UniProt P33261); experiment: Inhibition of CYP2C19 (unknown origin); format: ADME
[13] = system: Mycobacterium tuberculosis; experiment: Antituberculosis activity against Mycobacterium tuberculosis H37Rv infected in BALB/C mouse assessed as colony forming unit in lungs at 25 mg/kg, po administered once daily via gavage for 5 days per week for 3 weeks starting from 10 days post-infection (reference value: 6.44 +/- 0.34); format: functional
[14] = target: Voltage-gated inwardly rectifying potassium channel KCNH2 (Homo sapiens, UniProt Q12809); experiment: Inhibition of human ERG transfected in HEK293 cells by whole-cell patch clamp method; format: cell-based; settings: hek293
[15] = Cmax in ICR mouse at 25 mg/kg, po measured upto 24 hrs by HPLC analysis; format: ADME, organism-based; design: dose 25 mg/kg, route oral; settings: in vivo; how it was run: as §1
[16] = Cytotoxicity against African green monkey Vero cells assessed as reduction in cell viability; format: cell-based; settings: chlorocebus sabaeus
CYP2C9 = CYP2C9 (Homo sapiens, UniProt P11712); experiment: Inhibition of CYP2C9 (unknown origin); format: ADME
[17] = Tmax in ICR mouse at 25 mg/kg, po measured upto 24 hrs by HPLC analysis; format: ADME, organism-based; settings: in vivo; how it was run: as §1
CYP1A2 = target: T1, CYP1A2 (Homo sapiens, UniProt P05177); experiment: Inhibition of CYP1A2 (unknown origin); format: ADME
T1 sequence (P05177 whole entry): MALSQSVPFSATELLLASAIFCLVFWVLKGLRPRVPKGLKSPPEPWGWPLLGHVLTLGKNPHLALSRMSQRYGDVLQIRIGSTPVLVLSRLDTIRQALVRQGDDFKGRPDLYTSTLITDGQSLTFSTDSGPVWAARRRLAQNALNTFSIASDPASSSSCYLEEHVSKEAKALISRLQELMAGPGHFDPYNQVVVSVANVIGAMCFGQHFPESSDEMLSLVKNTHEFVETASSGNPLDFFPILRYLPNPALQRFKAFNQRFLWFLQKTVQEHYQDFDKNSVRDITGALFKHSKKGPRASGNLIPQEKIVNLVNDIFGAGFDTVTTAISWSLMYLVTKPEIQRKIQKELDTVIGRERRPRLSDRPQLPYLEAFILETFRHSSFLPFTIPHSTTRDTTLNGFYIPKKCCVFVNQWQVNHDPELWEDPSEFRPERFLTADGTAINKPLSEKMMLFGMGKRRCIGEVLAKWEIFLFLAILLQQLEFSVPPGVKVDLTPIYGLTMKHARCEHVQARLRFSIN

[18] = Tmax in Sprague-Dawley rat at 200 mg/kg, po measured upto 24 hrs by HPLC analysis; format: ADME, organism-based; settings: in vivo
How it was run: (§2)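 SD rats, 180–220 g; single intravenous dose 2.5 mg/kg or oral doses of 25, 50 or 200 mg/kg, n = 6, half of each sex. Serum sampling, acetonitrile deproteinisation and HPLC quantification followed the mouse procedure. Parameters derived from concentration–time data; F% obtained from the oral and IV exposures.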

[19] = Cmax in Sprague-Dawley rat at 2.5 mg/kg, iv measured upto 24 hrs by HPLC analysis; format: ADME, organism-based; design: dose 2.5 mg/kg, route intravenous; settings: in vivo; how it was run: as §2
[20] = Tmax in Sprague-Dawley rat at 25 mg/kg, po measured upto 24 hrs by HPLC analysis; format: ADME, organism-based; settings: in vivo; how it was run: as §2
[21] = AUC (0 to infinity) in Sprague-Dawley rat at 200 mg/kg, po by HPLC analysis; format: ADME, organism-based; design: dose 200 mg/kg, route oral, time infinity; settings: in vivo; how it was run: as §2
[22] = Oral bioavailability in Sprague-Dawley rat at 200 mg/kg measured upto 24 hrs by HPLC analysis; format: ADME, organism-based; settings: in vivo; how it was run: as §2
[23] = Half life in Sprague-Dawley rat at 50 mg/kg, po measured upto 24 hrs by HPLC analysis; format: ADME, organism-based; settings: in vivo; how it was run: as §2
[24] = Cmax in Sprague-Dawley rat at 50 mg/kg, po measured upto 24 hrs by HPLC analysis; format: ADME, organism-based; design: dose 50 mg/kg, route oral; settings: in vivo; how it was run: as §2
[25] = Half life in Sprague-Dawley rat at 2.5 mg/kg, iv measured upto 24 hrs by HPLC analysis; format: ADME, organism-based; settings: in vivo; how it was run: as §2
[26] = Tmax in Sprague-Dawley rat at 50 mg/kg, po measured upto 24 hrs by HPLC analysis; format: ADME, organism-based; settings: in vivo; how it was run: as §2
[27] = Half life in Sprague-Dawley rat at 200 mg/kg, po measured upto 24 hrs by HPLC analysis; format: ADME, organism-based; settings: in vivo; how it was run: as §2
[28] = Half life in Sprague-Dawley rat at 25 mg/kg, po measured upto 24 hrs by HPLC analysis; format: ADME, organism-based; settings: in vivo; how it was run: as §2
[29] = AUC (0 to infinity) in Sprague-Dawley rat at 50 mg/kg, po by HPLC analysis; format: ADME, organism-based; design: dose 50 mg/kg, time infinity, route oral; settings: in vivo; how it was run: as §2
[30] = Cmax in Sprague-Dawley rat at 25 mg/kg, po measured upto 24 hrs by HPLC analysis; format: ADME, organism-based; design: dose 25 mg/kg, route oral; settings: in vivo; how it was run: as §2
[31] = Oral bioavailability in Sprague-Dawley rat at 25 mg/kg measured upto 24 hrs by HPLC analysis; format: ADME, organism-based; settings: in vivo; how it was run: as §2
[32] = Cmax in Sprague-Dawley rat at 200 mg/kg, po measured upto 24 hrs by HPLC analysis; format: ADME, organism-based; design: dose 200 mg/kg, route oral; settings: in vivo; how it was run: as §2
[33] = AUC (0 to infinity) in Sprague-Dawley rat at 25 mg/kg, po by HPLC analysis; format: ADME, organism-based; design: dose 25 mg/kg, route oral, time infinity; settings: in vivo; how it was run: as §2
[34] = Oral bioavailability in Sprague-Dawley rat at 50 mg/kg measured upto 24 hrs by HPLC analysis; format: ADME, organism-based; settings: in vivo; how it was run: as §2
[35] = AUC (0 to infinity) in Sprague-Dawley rat at 2.5 mg/kg, iv by HPLC analysis; format: ADME, organism-based; design: dose 2.5 mg/kg, route intravenous, time infinity; settings: in vivo; how it was run: as §2

Chain of CYP3A4 (P08684 whole entry): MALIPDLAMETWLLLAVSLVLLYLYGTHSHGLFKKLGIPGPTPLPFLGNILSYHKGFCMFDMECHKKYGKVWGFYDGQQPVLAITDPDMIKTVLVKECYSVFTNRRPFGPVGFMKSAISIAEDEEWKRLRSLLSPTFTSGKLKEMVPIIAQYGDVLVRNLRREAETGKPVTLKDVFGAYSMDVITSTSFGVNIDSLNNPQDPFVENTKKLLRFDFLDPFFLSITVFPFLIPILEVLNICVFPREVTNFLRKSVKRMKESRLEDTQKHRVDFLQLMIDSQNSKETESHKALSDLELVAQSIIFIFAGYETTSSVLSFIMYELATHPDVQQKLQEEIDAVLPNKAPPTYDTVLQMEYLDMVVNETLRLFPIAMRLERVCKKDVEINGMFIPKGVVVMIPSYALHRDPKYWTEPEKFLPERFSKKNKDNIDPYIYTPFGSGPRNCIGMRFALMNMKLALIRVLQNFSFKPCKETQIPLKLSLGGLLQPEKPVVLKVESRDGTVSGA
Chain of CYP2D6 (P10635 whole entry): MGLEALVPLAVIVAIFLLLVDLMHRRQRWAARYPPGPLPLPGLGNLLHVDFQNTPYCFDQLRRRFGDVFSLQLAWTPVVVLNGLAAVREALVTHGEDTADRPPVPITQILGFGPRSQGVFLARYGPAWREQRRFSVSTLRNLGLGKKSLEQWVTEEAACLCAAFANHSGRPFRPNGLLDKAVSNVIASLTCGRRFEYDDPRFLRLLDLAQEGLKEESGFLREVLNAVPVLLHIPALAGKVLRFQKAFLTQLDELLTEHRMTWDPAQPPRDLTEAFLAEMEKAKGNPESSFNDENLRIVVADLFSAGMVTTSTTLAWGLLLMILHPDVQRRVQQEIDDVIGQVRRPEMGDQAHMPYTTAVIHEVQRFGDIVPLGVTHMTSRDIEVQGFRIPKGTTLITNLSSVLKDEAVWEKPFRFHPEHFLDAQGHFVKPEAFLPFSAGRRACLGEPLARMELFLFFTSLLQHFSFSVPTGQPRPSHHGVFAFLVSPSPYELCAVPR
Chain of CYP2C9 (P11712 whole entry): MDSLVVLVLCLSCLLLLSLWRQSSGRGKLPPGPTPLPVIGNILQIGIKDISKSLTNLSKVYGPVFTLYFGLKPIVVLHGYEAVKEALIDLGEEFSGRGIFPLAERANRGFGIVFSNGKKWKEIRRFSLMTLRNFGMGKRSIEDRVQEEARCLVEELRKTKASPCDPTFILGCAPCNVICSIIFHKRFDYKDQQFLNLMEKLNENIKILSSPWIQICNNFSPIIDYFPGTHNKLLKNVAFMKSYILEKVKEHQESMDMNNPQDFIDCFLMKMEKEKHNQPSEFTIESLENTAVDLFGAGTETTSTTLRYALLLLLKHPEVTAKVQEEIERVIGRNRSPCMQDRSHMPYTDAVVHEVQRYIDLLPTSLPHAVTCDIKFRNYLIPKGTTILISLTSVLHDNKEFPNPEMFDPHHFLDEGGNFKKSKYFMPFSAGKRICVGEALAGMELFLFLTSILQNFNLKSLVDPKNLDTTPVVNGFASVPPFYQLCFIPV
Chain of Cytochrome P450 2C19 (P33261 whole entry): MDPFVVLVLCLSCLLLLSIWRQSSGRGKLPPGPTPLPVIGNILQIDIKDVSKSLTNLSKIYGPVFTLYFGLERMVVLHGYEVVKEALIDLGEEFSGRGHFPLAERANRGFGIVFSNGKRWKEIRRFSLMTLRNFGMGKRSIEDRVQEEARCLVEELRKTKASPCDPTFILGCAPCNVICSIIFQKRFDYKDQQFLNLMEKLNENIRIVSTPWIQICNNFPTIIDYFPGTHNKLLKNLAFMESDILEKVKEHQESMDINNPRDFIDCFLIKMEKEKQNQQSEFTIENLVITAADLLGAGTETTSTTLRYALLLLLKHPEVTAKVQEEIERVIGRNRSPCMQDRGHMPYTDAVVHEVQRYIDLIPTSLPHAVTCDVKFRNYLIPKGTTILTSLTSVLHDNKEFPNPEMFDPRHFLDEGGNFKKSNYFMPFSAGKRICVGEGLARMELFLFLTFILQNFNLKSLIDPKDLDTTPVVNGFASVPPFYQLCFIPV
Chain of Voltage-gated inwardly rectifying potassium channel KCNH2 (Q12809 whole entry): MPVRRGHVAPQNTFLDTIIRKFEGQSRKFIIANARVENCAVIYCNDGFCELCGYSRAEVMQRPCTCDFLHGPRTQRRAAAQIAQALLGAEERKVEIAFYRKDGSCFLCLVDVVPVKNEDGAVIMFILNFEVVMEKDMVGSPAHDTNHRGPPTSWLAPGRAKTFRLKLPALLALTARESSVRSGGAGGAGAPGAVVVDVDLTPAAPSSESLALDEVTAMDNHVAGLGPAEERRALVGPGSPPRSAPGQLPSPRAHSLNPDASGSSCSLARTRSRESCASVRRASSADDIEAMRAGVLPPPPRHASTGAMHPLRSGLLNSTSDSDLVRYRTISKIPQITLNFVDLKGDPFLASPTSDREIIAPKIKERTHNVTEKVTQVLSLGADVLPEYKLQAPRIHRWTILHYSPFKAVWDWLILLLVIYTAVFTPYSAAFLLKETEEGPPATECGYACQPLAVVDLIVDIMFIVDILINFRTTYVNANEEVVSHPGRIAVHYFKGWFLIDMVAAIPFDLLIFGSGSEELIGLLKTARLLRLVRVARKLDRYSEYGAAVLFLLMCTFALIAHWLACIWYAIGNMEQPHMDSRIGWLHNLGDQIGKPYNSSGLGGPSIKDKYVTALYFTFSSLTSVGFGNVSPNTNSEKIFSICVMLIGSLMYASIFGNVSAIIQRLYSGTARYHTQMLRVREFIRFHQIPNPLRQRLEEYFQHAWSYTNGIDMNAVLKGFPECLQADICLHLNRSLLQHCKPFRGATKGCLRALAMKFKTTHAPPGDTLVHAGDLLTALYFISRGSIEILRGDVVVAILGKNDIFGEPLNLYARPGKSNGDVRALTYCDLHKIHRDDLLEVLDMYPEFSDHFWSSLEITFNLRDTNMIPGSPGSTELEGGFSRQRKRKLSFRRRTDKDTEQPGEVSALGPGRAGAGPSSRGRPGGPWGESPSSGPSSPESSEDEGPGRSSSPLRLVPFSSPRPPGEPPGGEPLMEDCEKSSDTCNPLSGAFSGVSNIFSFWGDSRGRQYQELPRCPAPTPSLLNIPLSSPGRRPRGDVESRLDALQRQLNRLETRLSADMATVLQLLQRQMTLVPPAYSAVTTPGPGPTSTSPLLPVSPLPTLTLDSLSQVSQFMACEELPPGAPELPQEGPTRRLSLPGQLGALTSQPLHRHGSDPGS

Row | SMILES | MRT [1] [h] | MIC [2] [µg/mL] | Activity [3] | Activity [4] [log10CFU] | half-life [5] [min] | Activity [6] | IC50 (CYP3A4) [µM] | Activity [7] | Activity [8] | inhibition at 32 µg/mL [9] [%] | MIC90 [10] [µg/mL] | IC50 (CYP2D6) [µM] | AUC(0-inf) [11] [ng·h/mL] | Activity [12] | IC50 (Cytochrome P450 2C19) [µM] | Activity [13] [log10CFU] | Cmax [15] [ng/mL] | CC50 [16] [µg/mL] | IC50 (CYP2C9) [µM] | Tmax [17] [min] | also measured
1 | CCON=C1CCC(CN2CCN(c3nc(=O)c4cc(C(F)(F)F)cc([N+](=O)[O-])c4s3)CC2)CC1 (stereo unspecified) | 2.3 | > 32 | Non-Toxic | 4.44 | 137 | Non-Toxic | > 10 | Non-Toxic | Non-Toxic | 79 | < 0.016 | > 10 | 40600 | Non-Toxic | > 10 | 2 | 15200 | > 64 | > 10 | 15 | IC50 [14]: 38.9 µM; IC50 (CYP1A2): > 10 µM
2 | CON=C1CCC(CN2CCN(c3nc(=O)c4cc(C(F)(F)F)cc([N+](=O)[O-])c4s3)CC2)CC1 (stereo unspecified) | 2.46 | > 32 | Non-Toxic | 4.04 | 99 | Non-Toxic | > 10 | Non-Toxic | Non-Toxic | 86 | < 0.016 | > 10 | 27500 | Non-Toxic | 7.8 | 2.4 | 8570 | > 64 | > 10 | 15 | Tmax [18]: 2.83 h; Cmax [19]: 2590 ng/mL; Tmax [20]: 1.25 h; AUC(0-inf) [21]: 128 µg·h/mL; bioavailability [22]: 30.3%; half-life [23]: 248 min; Cmax [24]: 10100 ng/mL; half-life [25]: 106 min; Tmax [26]: 1.67 h; half-life [27]: 404 min; half-life [28]: 192 min; AUC(0-inf) [29]: 45900 ng·h/mL; Cmax [30]: 6230 ng/mL; bioavailability [31]: 46.1%; Cmax [32]: 18200 ng/mL; AUC(0-inf) [33]: 26800 ng·h/mL; bioavailability [34]: 40.4%; AUC(0-inf) [35]: 5720 ng·h/mL; IC50 (CYP1A2): > 10 µM
